Reference: ChEMBL document CHEMBL3414537, “Efficient synthesis and biological activity of Psammaplin A and its analogues as antitumor agents” (Eur J Med Chem, 2015)
pIC50: −log10 of the molar value. Activity calls are given as the source filed them. No cut-off for these calls is given here.

Experiments:
[1] = target: T1, Histone deacetylase (Homo sapiens) (UniProt Q13547+O15379+Q9UBN7+Q92769+Q9UQL6+Q8WUI4+Q9BY41+Q96DB2+P56524+Q9UKV0+Q969S8); assay: Inhibition of HDAC in human A549 cells after 24 hrs by fluorescence assay; assay type: cell-based
[2] = system: A549; assay: Induction of phosphorylated ERK level in human A549 cells after 24 hrs by Western blotting analysis; assay type: cell-based
How it was run: (§1)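 After 24 h exposure (0.2–1.6 µM), A549 lysates were prepared in Tris-HCl pH 6.8/4% SDS buffer with protease and phosphatase inhibitors at 4 °C. Equal protein was separated by SDS-PAGE and transferred to PVDF. Membranes were blocked in 5% BSA/TBS-Tween for 2 h, incubated with primary antibody overnight at 4 °C, then HRP secondary for 1 h, with chemiluminescent detection.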

[3] = system: A549; assay: Antiproliferative activity against human A549 cells assessed as shrunken and sharp shape at 1.6 uM after 24 hrs by phase contrast microscopy; assay type: functional, cell-based
How it was run: (§2)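 A549 cells (RPMI 1640, 10% heat-inactivated FBS, 37 °C, 5% CO2) exposed to 0.2–1.6 µM for 24 h; TSA 0.4 µM run alongside. Cell shape examined by phase-contrast microscopy.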

[4] = system: A549; assay: Antitumor activity against human A549 cells xenografted in athymic BALB/c nu/nu mouse assessed as inhibition of Ki-67 expression in central and edge region of tumor at 15 to 30 mg/kg, ip administered thrice a week measured after 35 days by immunohistochemical analysis relative to vehicle-treated control; assay type: functional, organism-based
How it was run: (§3)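 In the A549 nude-mouse xenograft (15 or 30 mg/kg i.p. thrice weekly, vehicle control), end-point tumor sections were incubated overnight at 4 °C with Ki-67 antibody. Detection used an HRP polymer system with hematoxylin-eosin counterstain, and sections were imaged by light microscopy.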

[5] = system: Mus musculus; assay: Toxicity in athymic BALB/c nu/nu mouse xenografted with human A549 cells assessed as change in body weight at 15 to 30 mg/kg, ip administered thrice a week measured after 35 days relative to vehicle-treated control; assay type: organism-based; design: dose 15-30 mg/kg, route intraperitoneal; conditions: in vivo, 840 h
[6] = system: A549; assay: Antitumor activity against human A549 cells xenografted in athymic BALB/c nu/nu mouse assessed as tumor growth inhibition at 15 mg/kg, ip administered thrice a week measured after 35 days relative to vehicle-treated control; assay type: functional; conditions: 840 h, route intraperitoneal, read-out: TGI
How it was run: (§4)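 Male BALB/c nu/nu mice (6 weeks) were implanted s.c. in the right flank with 1 × 10^7 A549 cells. Dosing started at tumor volume 50–60 mm3, with 6 mice per group. Treatment was 15 or 30 mg/kg i.p. three times weekly in 0.05% Tween-80/0.9% NaCl, with vehicle and paclitaxel 5 mg/kg controls. Tumor volume was followed to day 35, and end-point tumors were weighed.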

[7] = system: A549; assay: Antitumor activity against human A549 cells xenografted in athymic BALB/c nu/nu mouse assessed as change in cell number in edge or peripheral region of tumor at 15 to 30 mg/kg, ip administered thrice a week measured after 35 days by immunohistochemical analysis relative to vehicle-treated control; assay type: functional, organism-based; how it was run: as §3
[8] = system: A549; assay: Antiproliferative activity against human A549 cells assessed as morphological changes after 24 hrs by phase contrast microscopy; assay type: functional, cell-based; how it was run: as §2
[9] = system: A549; assay: Antitumor activity against human A549 cells xenografted in athymic BALB/c nu/nu mouse assessed as tumor growth inhibition at 30 mg/kg, ip administered thrice a week measured after 35 days relative to vehicle-treated control; assay type: functional; conditions: 840 h, route intraperitoneal, read-out: TGI; how it was run: as §4
[10] = Cytotoxicity against human HCT116 cells by SRB assay; assay type: functional, cell-based; conditions: HCT-116
How it was run: (§5)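 Cells at 3.5 × 10^4 cells/mL in RPMI 1640 with 10% heat-inactivated FBS were exposed to a range of concentrations for 72 h. They were then TCA-fixed (10%) and stained with sulforhodamine B. Growth is expressed as % of solvent-treated control, and IC50 is obtained by non-linear regression. Means of ≥3 experiments.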

[11] = system: A549; assay: Induction of phosphorylated AKT level in human A549 cells after 24 hrs by Western blotting analysis; assay type: cell-based; how it was run: as §1
[12] = target: T1, Histone deacetylase (Homo sapiens); assay: Inhibition of HDAC in human A549 cells assessed as increase in acetylated histone 3 expression level after 24 hrs by western blotting analysis; assay type: cell-based; how it was run: as §1
[13] = system: A549; assay: Antitumor activity against human A549 cells xenografted in athymic BALB/c nu/nu mouse assessed as change in cell number in central region of tumor at 15 to 30 mg/kg, ip administered thrice a week measured after 35 days by immunohistochemical analysis relative to vehicle-treated control; assay type: functional, organism-based; how it was run: as §3
[14] = system: A549; assay: Antitumor activity against human A549 cells xenografted in athymic BALB/c nu/nu mouse assessed as reduction in tumor weight at 15 to 30 mg/kg, ip administered thrice a week measured after 35 days relative to vehicle-treated control; assay type: functional, organism-based; how it was run: as §4
[15] = system: A549; assay: Cytotoxicity against human A549 cells by SRB assay; assay type: functional, cell-based; how it was run: as §5
[16] = system: A549; assay: Antiproliferative activity against human A549 cells assessed as shrunken and sharp shape at 0.4 uM after 24 hrs by phase contrast microscopy; assay type: functional, cell-based; how it was run: as §2
[17] = system: A549; assay: Antitumor activity against human A549 cells xenografted in athymic BALB/c nu/nu mouse assessed as reduction in tumor weight at 30 mg/kg, ip administered thrice a week measured after 35 days relative to vehicle-treated control; assay type: functional, organism-based; design: dose 30 mg/kg; how it was run: as §4
[18] = target: T1, Histone deacetylase (Homo sapiens); assay: Inhibition of HDAC in human A549 cells assessed as increase in acetylated histone 3 expression level at 1.6 uM after 24 hrs by western blotting analysis; assay type: cell-based; how it was run: as §1
[19] = target: T1, Histone deacetylase (Homo sapiens); assay: Inhibition of HDAC in human A549 cells at 1.6 uM after 24 hrs by fluorescence assay; assay type: cell-based

| Structure (SMILES) | pIC50 [10] | pIC50 [15] | other results |
| --- | --- | --- | --- |
| O=C(NCCSSCCNC(=O)/C(Cc1ccc2ccccc2c1)=N/O)/C(Cc1ccc2ccccc2c1)=N\O | 5.89 | 5.92 | inhibition [1]: Dose-dependent effect; Activity [2]: Dose-dependent effect; Activity [3]: Active; inhibition [4]: Active; Activity [5]: Non-toxic; inhibition in vivo at 15 mg/kg [6]: 30.4%; Activity [7]: Active; Activity [8]: Dose-dependent effect; inhibition in vivo at 30 mg/kg [9]: 47.6%; Activity [11]: Dose-dependent effect; inhibition [12]: Dose-dependent effect; Activity [13]: inactive; Activity [14]: Active; Activity [15]: Dose-dependent effect |
| O=C(NCCSSCCNC(=O)/C(Cc1ccc(OCc2ccccc2)cc1)=N/O)/C(Cc1ccc(OCc2ccccc2)cc1)=N\O | 5.80 | 5.95 |  |
| CCOc1ccc(C/C(=N/O)C(=O)NCCSSCCNC(=O)/C(Cc2ccc(OCC)cc2)=N/O)cc1 | 5.79 | 5.86 |  |
| O=C(NCCSSCCNC(=O)/C(Cc1ccc(OC2CCCC2)cc1)=N/O)/C(Cc1ccc(OC2CCCC2)cc1)=N\O | 5.27 | 5.85 |  |
| O=C(NCCSSCCNC(=O)/C(Cc1cc(Cl)cc(Cl)c1)=N/O)/C(Cc1cc(Cl)cc(Cl)c1)=N\O | 5.68 | 5.64 |  |
| O=C(NCCSSCCNC(=O)/C(Cc1cccc2ccccc12)=N/O)/C(Cc1cccc2ccccc12)=N\O | < 4.00 | < 4.00 |  |
| CC(/C=C/C(=O)NO)=C\[C@@H](C)C(=O)c1ccc(N(C)C)cc1 |  |  | Activity [16]: Active |
| O=C(NCCSSCCNC(=O)/C(Cc1ccc(F)cc1)=N/O)/C(Cc1ccc(F)cc1)=N\O | 5.42 | 5.46 |  |
| O=C(NCCCCCCNC(=O)/C(Cc1ccc(OCc2ccccc2)cc1)=N\O)/C(Cc1ccc(OCc2ccccc2)cc1)=N\O | < 4.00 | 4.70 |  |
| O=C(NCCCl)/C(Cc1ccc(OCc2ccccc2)cc1)=N\O | < 4.00 | < 4.00 |  |
| CO/N=C(/Cc1ccc(OC)c(Br)c1)C(=O)NCCSSCCNC(=O)/C(Cc1ccc(OC)c(Br)c1)=N\OC | 4.97 | 5.04 |  |
| O=C(NCCSSCCNC(=O)/C(Cc1ccc(Br)cc1)=N/O)/C(Cc1ccc(Br)cc1)=N\O | 5.14 | 5.23 |  |
| CC(C)(C)c1ccc(C/C(=N/O)C(=O)NCCSSCCNC(=O)/C(Cc2ccc(C(C)(C)C)cc2)=N/O)cc1 | 5.78 | 5.75 |  |
| CCCCOc1ccc(C/C(=N/O)C(=O)NCCSSCCNC(=O)/C(Cc2ccc(OCCCC)cc2)=N/O)cc1 | 4.62 | 4.39 |  |
| O=C(NCCSSCCNC(=O)/C(Cc1ccc(Cl)c(Cl)c1)=N/O)/C(Cc1ccc(Cl)c(Cl)c1)=N\O | 5.84 | 5.80 |  |
| Cc1ccc(C/C(=N/O)C(=O)NCCSSCCNC(=O)/C(Cc2ccc(C)cc2)=N/O)cc1 | 5.25 | 5.22 |  |
| O=C(NCCSSCCNC(=O)/C(Cc1cc(Cl)cc(Cl)c1Cl)=N/O)/C(Cc1cc(Cl)cc(Cl)c1Cl)=N\O | 5.37 | 5.29 |  |
| O=C(NCCSSCCNC(=O)/C(Cc1ccc(O)c(Br)c1)=N/O)/C(Cc1ccc(O)c(Br)c1)=N/O [PSAMMAPLIN A] | 5.79 | 5.93 | Activity [17]: Active; inhibition [18]: Active; inhibition [19]: Active |
| O=C(NCCSCCNC(=O)/C(Cc1ccc(OCc2ccccc2)cc1)=N\O)/C(Cc1ccc(OCc2ccccc2)cc1)=N\O | < 4.00 | 5.60 |  |
| O=C(NCCSSCCNC(=O)/C(Cc1ccc(Cl)cc1)=N/O)/C(Cc1ccc(Cl)cc1)=N\O | 5.69 | 5.59 |  |
| CCCOc1ccc(C/C(=N/O)C(=O)NCCSSCCNC(=O)/C(Cc2ccc(OCCC)cc2)=N/O)cc1 | 4.81 | 4.87 |  |
| CO/N=C(/Cc1ccc(OC)cc1)C(=O)NCCSSCCNC(=O)/C(Cc1ccc(OC)cc1)=N\OC | < 4.00 | < 4.00 |  |
| COc1ccc(C/C(=N/O)C(=O)NCCSSCCNC(=O)/C(Cc2ccc(OC)cc2)=N/O)cc1 | 5.36 | 5.55 |  |
| O=C(NCCSSCCNC(=O)/C(Cc1ccc(Oc2ccccc2)cc1)=N/O)/C(Cc1ccc(Oc2ccccc2)cc1)=N\O | 4.69 | < 4.00 |  |
| O=C(NCCSSCCNC(=O)/C(Cc1ccccc1)=N/O)/C(Cc1ccccc1)=N\O | 5.21 | 5.18 |  |
| O=C(NCCSSCCNC(=O)/C(Cc1c2ccccc2cc2ccccc12)=N\O)/C(Cc1c2ccccc2cc2ccccc12)=N\O | 4.55 | 4.73 |  |
| O=C(NCCCCl)/C(Cc1ccc(OCc2ccccc2)cc1)=N\O | < 4.00 | < 4.00 |  |
| O=C(NCCSSCCNC(=O)/C(Cc1ccc([N+](=O)[O-])cc1)=N/O)/C(Cc1ccc([N+](=O)[O-])cc1)=N\O | 5.74 | 5.58 |  |
| O=C(NCCS)/C(Cc1ccc(OCc2ccccc2)cc1)=N\O | 4.07 | 4.40 |  |
